Assays:
[1] = biological target: Integrin alpha-IIb/beta-3 (Homo sapiens, UniProt P05106+P08514); test: Concentration required to reduce binding of fibrinogen to purified Fibrinogen Receptor by 50% using ELISA; assay type: protein-complex assay
In short: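 ELISA of fibrinogen binding to immobilized purified human platelet GPIIb-IIIa; biotinylated fibrinogen detected with alkaline phosphatase-labeled goat antibiotin and p-nitrophenol phosphate substrate; IC50 as inhibition of fibrinogen binding.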

Homo sapiens = species on record: Homo sapiens; test: Ability to block Glycoprotein IIb-IIIa was measured by inhibiting ADP induced human platelet aggregation (5 uM); assay type: functional

Sequence of Integrin alpha-IIb/beta-3 (P05106 27-788 limits assumed): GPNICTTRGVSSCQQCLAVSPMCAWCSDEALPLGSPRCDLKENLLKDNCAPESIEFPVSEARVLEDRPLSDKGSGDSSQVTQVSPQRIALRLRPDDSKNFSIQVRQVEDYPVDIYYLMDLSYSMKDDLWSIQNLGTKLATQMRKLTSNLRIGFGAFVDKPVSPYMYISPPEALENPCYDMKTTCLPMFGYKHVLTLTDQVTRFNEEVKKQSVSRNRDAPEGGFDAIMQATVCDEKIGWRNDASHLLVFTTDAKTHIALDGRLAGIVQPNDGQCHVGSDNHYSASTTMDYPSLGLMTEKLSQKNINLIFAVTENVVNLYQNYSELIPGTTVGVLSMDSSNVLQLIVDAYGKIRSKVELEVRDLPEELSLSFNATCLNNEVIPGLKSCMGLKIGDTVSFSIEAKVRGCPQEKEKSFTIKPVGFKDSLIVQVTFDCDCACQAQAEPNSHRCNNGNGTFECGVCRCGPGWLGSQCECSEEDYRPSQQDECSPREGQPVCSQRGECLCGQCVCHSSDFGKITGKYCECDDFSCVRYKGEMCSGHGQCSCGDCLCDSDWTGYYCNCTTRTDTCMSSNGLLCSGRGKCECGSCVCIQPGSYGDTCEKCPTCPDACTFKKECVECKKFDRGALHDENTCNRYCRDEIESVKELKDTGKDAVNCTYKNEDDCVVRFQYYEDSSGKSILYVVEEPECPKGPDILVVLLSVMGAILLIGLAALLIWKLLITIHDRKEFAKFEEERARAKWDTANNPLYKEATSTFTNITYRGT
Sequence of Integrin alpha-IIb/beta-3 (P08514 32-887 limits assumed): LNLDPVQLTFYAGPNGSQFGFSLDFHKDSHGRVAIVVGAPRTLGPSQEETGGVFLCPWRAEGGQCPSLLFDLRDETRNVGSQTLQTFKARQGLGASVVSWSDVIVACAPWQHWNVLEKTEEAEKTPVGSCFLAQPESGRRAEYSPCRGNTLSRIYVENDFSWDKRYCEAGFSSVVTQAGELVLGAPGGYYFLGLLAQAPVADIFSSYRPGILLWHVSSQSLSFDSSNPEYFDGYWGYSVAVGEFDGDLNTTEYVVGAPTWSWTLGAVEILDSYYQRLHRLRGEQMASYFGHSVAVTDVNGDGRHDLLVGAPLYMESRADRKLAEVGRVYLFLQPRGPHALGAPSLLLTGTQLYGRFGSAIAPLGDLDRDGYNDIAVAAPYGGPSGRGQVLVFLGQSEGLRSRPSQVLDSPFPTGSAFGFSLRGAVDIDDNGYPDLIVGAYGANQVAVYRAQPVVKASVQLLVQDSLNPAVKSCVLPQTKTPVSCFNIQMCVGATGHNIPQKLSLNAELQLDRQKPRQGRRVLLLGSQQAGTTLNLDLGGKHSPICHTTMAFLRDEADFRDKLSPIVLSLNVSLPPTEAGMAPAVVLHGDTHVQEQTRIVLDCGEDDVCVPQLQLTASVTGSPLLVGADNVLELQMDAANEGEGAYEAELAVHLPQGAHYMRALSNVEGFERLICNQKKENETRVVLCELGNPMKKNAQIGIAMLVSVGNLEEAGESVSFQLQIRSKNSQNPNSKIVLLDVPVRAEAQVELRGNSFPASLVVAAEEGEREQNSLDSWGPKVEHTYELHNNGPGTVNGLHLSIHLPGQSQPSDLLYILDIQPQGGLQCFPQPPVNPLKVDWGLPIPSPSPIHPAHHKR
Sequence of Integrin alpha-IIb/beta-3 (P08514 891-1039 limits assumed): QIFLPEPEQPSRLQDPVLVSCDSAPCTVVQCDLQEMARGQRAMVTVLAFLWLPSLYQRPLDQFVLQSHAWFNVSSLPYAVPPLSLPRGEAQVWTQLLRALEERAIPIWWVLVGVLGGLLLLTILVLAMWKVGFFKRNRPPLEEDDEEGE

SMILES: NCCCCCCOc1ccc2c(c1)CCN(CC(=O)O)C2=O
- IC50 [1]: 19 µM

SMILES: N=C(N)NCCCCOc1ccc2c(c1)C(=O)N(CC(=O)O)CC2
- IC50 [1]: 46 µM

SMILES: N=C(N)NCCCCOc1ccc2c(c1)CCN(CC(=O)O)C2=O
- IC50 [1]: 10 µM

SMILES: O=C(O)CN1CCc2cc(OCC3CCNCC3)ccc2C1=O
- IC50 [1]: 55 µM

SMILES: NCCCOc1ccc2c(c1)CCN(CC(=O)O)C2=O
- IC50 [1]: 48 µM

SMILES: N=C(N)c1ccc(C#Cc2ccc3c(c2)CCN(CC(=O)O)C3=O)cc1
- IC50 [1]: 0.033 µM
- IC50 (Homo sapiens): 0.52 µM

SMILES: O=C(O)CN1CCc2cc(OCCCCC3CCNCC3)ccc2C1=O
- IC50 [1]: 1.8 µM
- IC50 (Homo sapiens): 9.8 µM

SMILES: N=C(N)c1ccc(COc2ccc3c(c2)CCN(CC(=O)O)C3=O)cc1
- IC50 (Homo sapiens): 30 µM

SMILES: N=C(N)c1ccc(CCOc2ccc3c(c2)CCN(CC(=O)O)C3=O)cc1
- IC50 [1]: 6 µM

SMILES: N=C(N)NCCCOc1ccc2c(c1)C(=O)N(CC(=O)O)CC2
- IC50 [1]: < 100 µM

SMILES: N=C(N)NCc1cccc(COc2ccc3c(c2)CCN(CC(=O)O)C3=O)c1
- IC50 [1]: 14 µM

SMILES: N=C(N)NCCCOc1ccc2c(c1)CCN(CC(=O)O)C2=O
- IC50 [1]: 44 µM

SMILES: N=C(N)c1ccc(/C=C/c2ccc3c(c2)CCN(CC(=O)O)C3=O)cc1
- IC50 [1]: 0.048 µM
- IC50 (Homo sapiens): 0.34 µM

SMILES: N=C(N)c1ccc(COc2ccc3c(c2)C(=O)N(CC(=O)O)CC3)cc1
- IC50 [1]: 4 µM

SMILES: NCCCCOc1ccc2c(c1)CCN(CC(=O)O)C2=O
- IC50 [1]: 18 µM

SMILES: N=C(N)c1ccc(NC(=O)c2ccc3c(c2)CCN(CC(=O)O)C3=O)cc1
- IC50 [1]: 0.076 µM
- IC50 (Homo sapiens): 0.56 µM

SMILES: NCCCCCOc1ccc2c(c1)CCN(CC(=O)O)C2=O
- IC50 [1]: 28 µM

SMILES: N=C(N)c1ccc(CCc2ccc3c(c2)CCN(CC(=O)O)C3=O)cc1
- IC50 (Homo sapiens): 1.2 µM

SMILES: O=C(O)CN1CCc2cc(OCCCC3CCNCC3)ccc2C1=O
- IC50 [1]: 6 µM

SMILES: N=C(N)NCc1ccc(COc2ccc3c(c2)CCN(CC(=O)O)C3=O)cc1
- IC50 [1]: 4 µM

SMILES: N=C(N)c1ccc(/C=C\c2ccc3c(c2)CCN(CC(=O)O)C3=O)cc1
- IC50 [1]: 0.29 µM
- IC50 (Homo sapiens): 5.7 µM

SMILES: N=C(N)c1ccc(C(=O)Nc2ccc3c(c2)CCN(CC(=O)O)C3=O)cc1
- IC50 [1]: 0.003 µM
- IC50 (Homo sapiens): 0.09 µM

SMILES: O=C(O)CN1CCc2cc(OCCC3CCNCC3)ccc2C1=O
- IC50 [1]: 11 µM

SMILES: NCc1ccc(COc2ccc3c(c2)CCN(CC(=O)O)C3=O)cc1
- IC50 [1]: 12 µM

SMILES: N=C(N)NCCCCCCOc1ccc2c(c1)CCN(CC(=O)O)C2=O
- IC50 [1]: 12 µM

SMILES: NCc1cccc(COc2ccc3c(c2)CCN(CC(=O)O)C3=O)c1
- IC50 [1]: 77 µM

Reference: ChEMBL document CHEMBL1130079, “Non-peptide RGD surrogates which mimic a Gly-Asp beta-turn: potent antagonists of platelet glycoprotein IIb-IIIa” (J Med Chem, 1997)
